The source of these data is ChEMBL document CHEMBL3091432, “(S)-4-Trimethylsilyl-3-butyn-2-ol as an auxiliary for stereocontrolled synthesis of salinosporamide analogs with modifications at positions C2 and C5” (Bioorg Med Chem Lett, 2013).

The target of test [1] is T1, Proteasome Macropain subunit MB1 (Homo sapiens, UniProt P28074).
T1 sequence (P28074 whole entry): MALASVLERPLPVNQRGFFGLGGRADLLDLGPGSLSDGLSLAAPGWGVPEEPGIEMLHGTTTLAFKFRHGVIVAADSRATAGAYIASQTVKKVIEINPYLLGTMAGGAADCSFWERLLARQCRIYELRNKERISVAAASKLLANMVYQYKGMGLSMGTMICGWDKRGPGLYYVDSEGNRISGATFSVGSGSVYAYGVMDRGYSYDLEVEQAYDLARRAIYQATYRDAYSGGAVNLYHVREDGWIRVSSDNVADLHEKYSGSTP
The experiment in a line: Inhibition of chymotrypsin like activity of 20S proteasome in HEK293 cells after 24 hrs by microscopic analysis. The format is cell-based. The method, boiled down: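 Image-based screen in a stably transfected HEK cell line expressing a GFP-tagged proteasomal substrate. Proteasomal inhibition is read out by cellular fluorescence.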

Test [2] has as its target T1, Proteasome Macropain subunit MB1. In words: Inhibition of chymotrypsin like activity of human 20S proteasome after 1 hr by luminescence assay.
In test [3] the target is T2, Proteasome Macropain subunit MB1 (Homo sapiens) (UniProt P28074).
T2 sequence (whole entry): T1 sequence (P28074 whole entry)
In words: Inhibition of human 20S proteasome beta 5 subunit assessed as non-cyclized product formation after 5 to 10 mins by FT-MS analysis. In a few lines:
(§1)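 Purified human 20S proteasome (1.4 μM) incubated at 23 °C with a 10-fold molar excess of inhibitor in pH 7.5 buffer (10 mM Tris/HCl, 1 mM EDTA, 1 mM DTT, <1% DMSO) for varying times. Reactions stopped by denaturing quench, desalted on C4 tips, eluted with 70:30:0.1 acetonitrile–water–formic acid, then analysed by mass spectrometry to follow each step of subunit modification.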

For test [4], the target named is T2, Proteasome Macropain subunit MB1 (Homo sapiens). The experiment in a line: Inhibition of human 20S proteasome beta 5 subunit assessed as cyclized acylated protein adduct formation after <20 mins by ESI-TOF analysis. In a few lines: as §1
For test [5] the target is unchanged. The experiment in a line: Inhibition of human 20S proteasome beta 5 subunit assessed as cyclized acylated protein adduct formation after <20 mins by FT-MS analysis. In a few lines:
as §1

Test [6] has the same target. In words: Inhibition of human 20S proteasome beta 5 subunit assessed as non-cyclized product formation after 5 to 10 mins by ESI-TOF analysis. The method, boiled down:
as §1

Test [7] shares this target. In words: Inhibition of human 20S proteasome beta 5 subunit assessed as hydrolysis of non-cyclized product after 48 hrs by FT-MS analysis. The method, boiled down: as §1
Test [8] has the same target. The experiment in a line: Inhibition of human 20S proteasome beta 5 subunit assessed as cyclized acylated protein adduct formation after 48 hrs by ESI-TOF analysis. In a few lines: as §1
Test [9] shares this target. The experiment in a line: Inhibition of human 20S proteasome beta 5 subunit assessed as cyclized acylated protein adduct formation after 48 hrs by FT-MS analysis. The method, boiled down:
as §1

Test [10] has the same target. In words: Inhibition of human 20S proteasome beta 5 subunit assessed as hydrolysis of non-cyclized product after 48 hrs by ESI-TOF analysis. The method, boiled down: as §1

Structures are written as SMILES. Calls of active or inactive are those of the source. The calls are words filed in the database; no cut-off is given here.

In test [1], `C[C@@]12OC(=O)[C@]1([C@@H](O)Cc1ccccc1)NC(=O)[C@@H]2CCCl` had a 50% effective concentration (EC50) of 332 nM. In test [2], it took 500 nM to reach half-maximal inhibition (IC50).

In test [1], `C[C@@]12OC(=O)[C@]1([C@@H](O)C1CC1)NC(=O)[C@@H]2CCCl` showed an EC50 of 360 nM. For the same compound, it took 28 nM to reach half-maximal inhibition in test [2] (IC50).

For the compound `C[C@@]12OC(=O)[C@]1([C@@H](O)C1CCCCC1)NC(=O)[C@@H]2CC=O`, in [2], the IC50 is 330 nM. This lies in the sub-micromolar range.

Take `COC(=O)C[C@H]1C(=O)N[C@@]2([C@@H](O)C3CCCCC3)C(=O)O[C@@]12C`: the half-inhibitory concentration (IC50) in test [2] was determined as 500 nM.

`C[C@@]12OC(=O)[C@]1([C@@H](O)[C@@H]1C=CCCC1)NC(=O)[C@@H]2CCCl` [MARIZOMIB]: the inhibition result in [3], in [4], in [5] and in test [6] was “Active” in each case. The compound further showed a 50% inhibitory concentration (IC50) in [2] of 22 nM.

On to `C[C@@]12OC(=O)[C@]1([C@@H](O)C1CCCCC1)NC(=O)[C@@H]2CCCl`, for which, in [1], the EC50 was 10 nM. The inhibition result in test [3], in test [4], in [5] and in test [6] was “Active” each time. Moreover, 23 nM corresponded to half-maximal inhibition in [2] (IC50).

On to `C[C@@]12OC(=O)[C@]1([C@@H](O)C1CCCCC1)NC(=O)[C@@H]2CCCCl`, for which the EC50 in [1] turned out to be 90 nM. Also, the inhibition result in test [7], in test [8], in test [9] and in test [10] was “inactive” each time. Further, the inhibition entry in test [3] and in test [6] was “Active” throughout. In [2], this compound gave an IC50 of 50 nM.

In general, EC50 refers to the concentration giving half of the maximal effect. Low readings indicate greater potency, high ones weaker potency. As usually defined, the IC50 is the concentration that gives 50% inhibition. A higher IC50 goes with lower potency.
